Measured values collected from several papers.
Each line is one published result; the experiments were not run side by side.
Target: Ephrin type-A receptor 3 (EPHA3, Homo sapiens, UniProt P29320)
One construct used (P29320 21-983): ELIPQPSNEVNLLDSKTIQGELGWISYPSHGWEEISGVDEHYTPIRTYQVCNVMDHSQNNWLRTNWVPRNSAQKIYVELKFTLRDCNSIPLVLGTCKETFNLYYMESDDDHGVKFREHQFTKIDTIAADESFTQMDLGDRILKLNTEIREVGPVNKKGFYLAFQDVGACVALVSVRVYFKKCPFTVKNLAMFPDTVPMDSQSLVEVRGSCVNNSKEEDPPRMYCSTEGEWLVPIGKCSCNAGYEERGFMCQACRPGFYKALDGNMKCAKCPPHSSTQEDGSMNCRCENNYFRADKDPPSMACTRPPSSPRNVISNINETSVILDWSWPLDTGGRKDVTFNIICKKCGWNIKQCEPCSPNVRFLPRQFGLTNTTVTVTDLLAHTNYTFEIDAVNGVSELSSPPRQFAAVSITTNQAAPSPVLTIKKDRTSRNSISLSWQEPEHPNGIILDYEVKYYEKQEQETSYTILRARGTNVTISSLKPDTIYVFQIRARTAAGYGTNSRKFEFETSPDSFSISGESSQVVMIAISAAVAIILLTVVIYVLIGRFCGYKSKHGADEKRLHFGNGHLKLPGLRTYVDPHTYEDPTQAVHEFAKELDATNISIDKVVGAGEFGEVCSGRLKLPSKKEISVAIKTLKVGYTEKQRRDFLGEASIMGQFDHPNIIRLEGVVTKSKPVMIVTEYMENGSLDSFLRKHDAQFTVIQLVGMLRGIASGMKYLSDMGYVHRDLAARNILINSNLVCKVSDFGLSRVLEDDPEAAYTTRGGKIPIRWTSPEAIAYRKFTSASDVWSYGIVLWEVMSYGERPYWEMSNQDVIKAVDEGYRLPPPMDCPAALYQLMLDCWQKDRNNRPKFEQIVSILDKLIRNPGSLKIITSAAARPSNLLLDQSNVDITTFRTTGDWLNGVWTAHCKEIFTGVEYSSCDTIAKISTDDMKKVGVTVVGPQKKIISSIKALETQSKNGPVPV

Structure (SMILES)	effect on	action	technique	concentration	quantity	result
COc1cc(Nc2ncc(F)c(Nc3ccc4c(n3)NC(=O)C(C)(C)O4)n2)cc(OC)c1OC	binding		competition with immobilised ligand	10 µM	inhibition	90%
Cc1nn(C)cc1-c1nc2c(N3CCN(Cc4ccc(Cl)cc4)CC3)c(Cl)cnc2[nH]1	binding		competition with immobilised ligand	1 µM	remaining binding	100%
CC(C)(C)c1cc(C=C(C#N)C#N)cc(Br)c1O	enzyme activity	inhibitor		0.5 µM	remaining activity	102%
COc1ncccc1-c1cnn2ccc(N3CCN(C(=O)OC(C)C)CC3)nc12	binding		competition with immobilised ligand	1 µM	remaining binding	83%
N#CC1(c2ccccn2)CCN(Cc2cc(C(=O)O)c(=O)n3ccccc23)CC1	cell-free assay		competition with immobilised ligand	1 µM	remaining binding	75%
Cn1cc(-c2cc(F)cc(N3CCn4c(cc5c4CCCC5)C3=O)c2CO)cc(Nc2ccc(N3CCN(C4COC4)CC3)cn2)c1=O	enzyme activity	inhibitor		0.1 µM	inhibition	10%
Nc1ncc(-c2nc(N3CCOCC3)nc(N3CCOCC3)n2)c(C(F)F)n1	cell-free assay		competition with immobilised ligand	10 µM	remaining binding	69%
Cn1cc(-c2cccc(N3CCc4c(sc5c4CC(C)(C)C5)C3=O)c2CO)cc(Nc2ccncn2)c1=O	enzyme activity	inhibitor		1 µM	inhibition	-7%
Cn1cncc1[C@](O)(COc1ccc(C#N)cc1-c1ccc(OC(F)(F)F)cc1)c1ccc(C#N)cc1	cell-free assay		competition with immobilised ligand	1 µM	remaining binding	90%
O=c1[nH]c2ccccc2n1C1CCN(Cc2ccc(-c3[nH]c4cc5ncnc5cc4nc3-c3ccccc3)cc2)CC1	cell-free assay			0.5 µM	remaining signal	71.9%
